Fibroblast inh – blocks proliferation of human lung fibroblasts. LL 47 human lung fibroblast viability, ATP luminescence; stronger effect = lower value. hit rate 1.1% among 85,000. AID 719. viability, % at 10 µM;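 active = viability at or below 50% in the single dose screen; inactive = viability above 50%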;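 note: compound exposure lasted 72 h before the ATP readout; 100% = median luminescence of untreated cell-only wells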
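Times – overnight cell rest, 72 h compound treatment at 37 °C · Test system – human lung fibroblast line LL 47, low passage · Amount – 1,150 cells in each well · Controls – cell-only wells, no compound · Doses – 0.1% DMSO in all compound wells · Measured by – CellTiter-Glo luminescence · Buffer or medium – IMEM plus 15% FBS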
H69AR inhibit – growth inhibitors of human H69AR lung tumor cells; H69AR lung tumor viability, ATP luminescence, 72 h; stronger effect = lower value; viability, % at 10 µM; hit rate 6% among 85,000; AID 598;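 active = viability at or below 40%; inactive = viability above 40%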;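 note: multidrug resistant small cell line overexpressing MRP-1 efflux transporter; 100% = mean luminescence of untreated control wells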
PTEN del growth – PTEN-deleted cell growth suppression. viability, % at 10 µM. hit rate 1.2% among 140,000. AID 827. HCT116 PTEN-null viability, CellTiter-Glo, 60 h; stronger effect = lower value;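 active = viability at or below a set limit, 4 SD under the median of all tested compounds, cut at about 3.7% in these data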;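 note: PTEN knockout HCT116 line with beta catenin targeted HCT116 as companion control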
Phagocyt inh – blocks phagocytosis by macrophages. inhibition, % at 5 µM. J774A.1 macrophage IgG-bead phagocytosis, imaging. hit rate 0.07% among 110,000;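 active = inhibition above the mean of the plate negative controls plus 5 SD, cut at about 13% in these data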;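 note: phagocytic index as fraction of beads internalized from green versus red external bead signal; plate controls were DMSO negative control for no effect and cytochalasin-D positive control for full effect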
HUVEC inhibit – blocks proliferation of human endothelial cells; viability, % at 10 µM (by protocol); HUVEC proliferation, CellTiter-Glo luminescence, 72 h; stronger effect = lower value; hit rate 1.1% among 86,000; AID 648;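 active = viability at or below 30%; inactive = viability above 30%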;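 note: 100% = median luminescence of DMSO-only cell control wells on each plate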
HCT116 bCat-KO – beta-catenin-lacking colon tumor cell growth suppression | AID 818 | HCT116 beta-catenin knockout viability, CellTiter-Glo, 60 h; stronger effect = lower value | hit rate 1.5% among 140,000 | viability, % at 10 µM;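 active = viability at or under a set limit, the compound median less 4 SD, cut at about 6% in these data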;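 note: 0% = Hyamine 1622 control at 20 µM and 100% = untreated cell control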
Numbers without * were called inactive. Many of the other results were omitted from the sample, so hits are more common in it than they were.

For CCOC(=O)COc1ccc2nsnc2c1Cl the results were Fibroblast inh 115, H69AR inhibit 84, PTEN del growth 96, Phagocyt inh -2, HUVEC inhibit 99 and HCT116 bCat-KO 82.
For COc1ccc(N2CCN(C(c3cc(OC)ccc3OC)c3nnnn3CC3CCCO3)CC2)cc1 (centres undefined) the results were Fibroblast inh 97, H69AR inhibit 93, PTEN del growth 0.7*, HUVEC inhibit 93 and HCT116 bCat-KO 0.9*.
`Cc1cccc(NC(=O)CSc2nc3ccccc3o2)c1` gave PTEN del growth 100, Phagocyt inh 0 and HCT116 bCat-KO 91.
Screening CC(=O)Nc1ccc(S(=O)(=O)N2CCCN(S(=O)(=O)c3ccc(NC(C)=O)cc3)CC2)cc1 returned Fibroblast inh 98, H69AR inhibit 55, PTEN del growth 98, Phagocyt inh 1, HUVEC inhibit 106 and HCT116 bCat-KO 105.
Cc1cccc(NC(=S)Nc2ccc(N3CCOCC3)cc2)c1C was read as PTEN del growth 90, Phagocyt inh -15 and HCT116 bCat-KO 83.
For CC1Cc2ccccc2N1C(=O)CSc1nnc(-c2ccc(S(=O)(=O)N3CCCC3)cc2)o1 (centres undefined) the results were Fibroblast inh 98, H69AR inhibit 93, PTEN del growth 78, Phagocyt inh 0, HUVEC inhibit 86 and HCT116 bCat-KO 76.
For CCOC(=O)c1c2c(n(C)c1COC)C(=O)C(=O)c1ccc(Br)cc1-2 the results were Fibroblast inh 2.2*, H69AR inhibit 1.5* and HUVEC inhibit 2.1*.
Screening CCc1cc2c(=O)c(-c3nc4ccccc4n3C)c(C)oc2c(CN2CCN(C)CC2)c1O returned PTEN del growth 93 and HCT116 bCat-KO 84.
Screening COc1cc(C(c2nnnn2C(C)(C)C)N2CCN(c3nc4ccccc4s3)CC2)ccc1O (centres undefined) returned Fibroblast inh 84, H69AR inhibit 9.0*, PTEN del growth 73, Phagocyt inh -1, HUVEC inhibit 96 and HCT116 bCat-KO 70.
C=CCn1c(-c2cccc(OC)c2)nc2nc3ccccc3nc21 was read as Fibroblast inh 93, H69AR inhibit 34*, PTEN del growth 84, HUVEC inhibit 82 and HCT116 bCat-KO 86.
`COc1ccc(OC)c(S(=O)(=O)Nc2ccc(O)c3ccccc23)c1` gave Fibroblast inh 55, H69AR inhibit 1.9*, PTEN del growth 2.0*, Phagocyt inh 0, HUVEC inhibit 2.3* and HCT116 bCat-KO 1.8*.
Screening COc1ccc2cc(C(=O)NCc3ccco3)c(=O)oc2c1 returned Fibroblast inh 107, H69AR inhibit 99, PTEN del growth 93, Phagocyt inh 0, HUVEC inhibit 117 and HCT116 bCat-KO 87.
`COc1cccc(-c2nn(-c3ccccc3)cc2C(=O)n2nnc3ccccc32)c1` gave Fibroblast inh 99, H69AR inhibit 19*, PTEN del growth 7, Phagocyt inh -1, HUVEC inhibit 68 and HCT116 bCat-KO 15.
Screening Cc1cccc(C2(c3cccc(C)c3)CC2C(=O)NCC2CCCO2)c1 (centres undefined) returned PTEN del growth 92 and HCT116 bCat-KO 97.
C=C(C(=O)c1ccccc1)C(c1ccccc1)C(C)C(=O)c1ccccc1 (centres undefined) was read as PTEN del growth 9, Phagocyt inh -7 and HCT116 bCat-KO 11.
`COc1ccccc1-c1c(C)nn2c(N3CCCCCC3)cc(C)nc12` gave PTEN del growth 3.2*, Phagocyt inh -1 and HCT116 bCat-KO 2.6*.
O=C(CN1CCN(c2ncc(C(F)(F)F)cc2Cl)CC1)NCCNc1ncc(C(F)(F)F)cc1Cl was read as Fibroblast inh 102, H69AR inhibit 3.8*, PTEN del growth 74, Phagocyt inh 0, HUVEC inhibit 76 and HCT116 bCat-KO 79.
Screening C=CCn1c(SCC(=O)/C(C#N)=C(\C)N)nnc1C1CCCCC1 returned Fibroblast inh 98, H69AR inhibit 92, PTEN del growth 91, Phagocyt inh 0, HUVEC inhibit 96 and HCT116 bCat-KO 105.
`O=C(Nc1nccs1)c1c(O)c2cccc3c2n(c1=O)CCC3` gave Fibroblast inh 49*, H69AR inhibit 4.0*, PTEN del growth 18, Phagocyt inh -1, HUVEC inhibit 72 and HCT116 bCat-KO 25.
`CCOC(=O)CNC1CC(=O)N(c2cccc(Cl)c2)C1=O` (centres undefined) gave PTEN del growth 90, Phagocyt inh 0 and HCT116 bCat-KO 89.
Screening Cc1ccccc1-c1noc(-c2ccc(O)cc2)n1 returned Fibroblast inh 110, H69AR inhibit 15*, PTEN del growth 64, Phagocyt inh 0, HUVEC inhibit 71 and HCT116 bCat-KO 70.
Cn1c(C(=O)OCC(=O)NCc2ccco2)cc2sccc21 was read as Fibroblast inh 97, H69AR inhibit 82, PTEN del growth 94, HUVEC inhibit 74 and HCT116 bCat-KO 100.
`Cc1cc(S(=O)(=O)NCC(C)C)ccc1OCC(=O)NCC1CCCO1` (centres undefined) gave PTEN del growth 94, Phagocyt inh -1 and HCT116 bCat-KO 93.
Screening CCN(CC)c1ccc(NC(=O)c2cc(OC)cc(OC)c2)c(C)c1 returned Fibroblast inh 56, H69AR inhibit 25*, PTEN del growth 12, Phagocyt inh 4, HUVEC inhibit 33 and HCT116 bCat-KO 12.
CCOC(=O)c1[nH]c2ccccc2c1NC(=O)c1ccc2c(c1)OCO2 was read as Fibroblast inh 78, H69AR inhibit 22*, PTEN del growth 90, Phagocyt inh 0, HUVEC inhibit 81 and HCT116 bCat-KO 86.
CC1=C(C(=O)OCc2ccccc2)C(c2cccs2)NC(=O)N1CCCC(=O)O (centres undefined) was read as PTEN del growth 90 and HCT116 bCat-KO 90.
`COCCN(CC(=O)Nc1ccccc1)S(=O)(=O)c1ccc(S(=O)(=O)N2CCCC2)cc1` gave Fibroblast inh 99, H69AR inhibit 90, PTEN del growth 93, Phagocyt inh 0, HUVEC inhibit 86 and HCT116 bCat-KO 96.
Screening CCOC(=O)c1c(C)c(C(=O)Nc2ccc3c(c2)OCCO3)c(C)n1CC returned Fibroblast inh 91, H69AR inhibit 20*, PTEN del growth 31, Phagocyt inh 2, HUVEC inhibit 75 and HCT116 bCat-KO 30.
O=C(Nc1ccc(N2CCN(C(=O)c3ccco3)CC2)c(Cl)c1)c1cc2ccccc2o1 was read as Fibroblast inh 43*, H69AR inhibit 37*, PTEN del growth 3.2*, Phagocyt inh 0, HUVEC inhibit 7.9* and HCT116 bCat-KO 2.8*.
`CC/C(=C\C1CCCCC1)C(NP(=O)(c1ccccc1)c1ccccc1)c1ccccc1` (centres undefined) gave PTEN del growth 4 and HCT116 bCat-KO 5.6*.
Screening CC1=CC(C)(C)N(S(=O)(=O)c2ccc(C)cc2)c2ccc(C)cc21 returned Fibroblast inh 53, H69AR inhibit 22*, PTEN del growth 17, HUVEC inhibit 66 and HCT116 bCat-KO 15.
Screening COc1ccccc1C(C)NC(=O)c1ccc(C)o1 (centres undefined) returned Fibroblast inh 96, H69AR inhibit 26*, PTEN del growth 30, Phagocyt inh 0, HUVEC inhibit 91 and HCT116 bCat-KO 31.

Screening data from PubChem.
